Screening results as filed in PubChem BioAssay.
This is a sample that favours compounds with a hit; in the whole collection about 1.3% have one here.
AF4-AF9 inh – inhibitors of human MLL-AF4/AF9 interaction. P42568. AlphaScreen, biotin-AF4 peptide binding to FLAG-AF9. inhibition, % at 10 µM. 350,000 compounds, 0.47% hits. AID 651704;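 active = every replicate reaching a set inhibition limit, whatever the replicate mean, cut at about 25% in these data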;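 also: 0% = plate neutral control median and 100% = total signal loss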
RAD52 anneal inh – RAD52 (human) annealing inhibition | 360,000 compounds, 0.46% hits | recombinant RAD52 DNA annealing, FRET fluorescence | P43351 | AID 651710 | inhibition, % at 18.7 µM;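 active = every replicate showing at least 50% inhibition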
S100A4 inh HTS – inhibitors of human S100A4 binding to myosin IIA peptide; P26447; S100A4/TAMRA-MyoIIA peptide fluorescence polarization; inhibition, % at 10.7 µM; 360,000 compounds, 0.14% hits;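 active = mean inhibition of at least 70% across replicates, with every replicate also reaching that level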
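System – human S100A4 monomer protein, biochemical binding assay · Buffer or medium – Calcium-containing HEPES buffer, pH 7.2 · Timing – 5 min between mix addition and reading · Also added – TAMRA-labelled myosin IIA heavy-chain peptide probe, 5 nM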
RAD54 inh – blocks human RAD54 Holliday junction branch migration. inhibition, % at 10.4 µM. 360,000 compounds, 0.14% hits. FAM/BHQ fluorescence. AID 602329;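 active = mean normalized replicate activity at least 40 and at least half of replicates scoring 40 or more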;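 also: 0% = median of neutral control wells and 100% = median of positive control wells; inhibitors cause a drop in the FAM fluorescence signal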
Target sequence (Q92698 whole entry, looked up): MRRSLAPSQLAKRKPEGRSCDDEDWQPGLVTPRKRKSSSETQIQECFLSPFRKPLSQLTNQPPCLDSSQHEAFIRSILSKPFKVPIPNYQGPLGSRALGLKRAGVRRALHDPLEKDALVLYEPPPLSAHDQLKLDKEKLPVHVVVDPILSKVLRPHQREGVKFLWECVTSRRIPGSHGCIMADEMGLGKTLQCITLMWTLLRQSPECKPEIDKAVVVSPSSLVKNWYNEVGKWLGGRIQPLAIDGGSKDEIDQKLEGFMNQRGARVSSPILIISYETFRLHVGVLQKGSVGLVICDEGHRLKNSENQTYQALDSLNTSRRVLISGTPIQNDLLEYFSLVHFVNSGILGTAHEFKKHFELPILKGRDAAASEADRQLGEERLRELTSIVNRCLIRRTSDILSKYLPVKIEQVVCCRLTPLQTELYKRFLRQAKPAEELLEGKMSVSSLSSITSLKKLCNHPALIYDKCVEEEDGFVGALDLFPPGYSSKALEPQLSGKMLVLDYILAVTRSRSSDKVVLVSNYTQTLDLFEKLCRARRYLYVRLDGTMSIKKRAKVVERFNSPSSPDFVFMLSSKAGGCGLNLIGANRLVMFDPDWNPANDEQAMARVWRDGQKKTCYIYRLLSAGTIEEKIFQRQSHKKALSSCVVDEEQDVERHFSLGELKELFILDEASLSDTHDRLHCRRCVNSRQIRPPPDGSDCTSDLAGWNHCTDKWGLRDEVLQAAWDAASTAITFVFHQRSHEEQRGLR
XiGFP reactiv – activators of X-chromosome reactivation in mouse fibroblasts; AID 743238; 360,000 compounds, 0.055% hits; XiGFP mouse fibroblasts, % GFP-positive cells imaging, 3 d; cells co-treated with 5-aza-dC sensitizer; scaled so ellipticine positive control = 100%; activation, % at 7.58 µM;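 active = mean normalized replicate activation at least 10% and every replicate at or above 10%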;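 also: 0% = median of on-plate neutral control wells and 100% = ellipticine 6 µM median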
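System: XiGFP fibroblasts, SV40-immortalized. Medium: DMEM plus 5-aza-dC sensitizer. Doses: single point. Timing: 3 d treatment, 15 min room-temperature fixation. Control set: ellipticine 6 µM.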
CASP6 VEID inh – caspase-6 (human) enzyme inhibition; P55212; purified caspase-6, Z-VEID-R110 cleavage fluorescence; inhibition, % at 12.5 µM; 350,000 compounds, 0.53% hits; AID 686996;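 active = mean inhibition across replicates at least about 35%, with every replicate also reaching that limit, limit read from the data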;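 also: 0% = median of neutral control wells and 100% = no fluorescence left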
* hit, by the source's call; . = no result given; ! = a repeat was not active.

SMILES | AF4-AF9 inh | RAD52 anneal inh | S100A4 inh HTS | RAD54 inh | XiGFP reactiv | CASP6 VEID inh
Cc1cc2c(NC(=O)Nc3ccc(F)cc3)cccc2nn1 | . | 1.2 | 14.8 | -8.3 | 0.0 | 67.6*
Cc1ccc(S(=O)(=O)N[C@H]2CC[C@@H](CCn3cc(C(C)C)nn3)O[C@@H]2CO)cc1 | -0.8 | -4.9 | -17.7 | -10.7 | -0.5 | 6.0
O=C(NC1CCCC1)N1CCCCN2[C@H](CO)[C@H](c3ccc(-c4cccnc4)cc3)[C@H]2C1 | 0.5 | 7.6 | 4.5 | 17.4 | 0.2 | -1.7
Cc1cccn2c(=O)c3cc(C#N)c(=NC(=O)c4ccco4)n(Cc4ccco4)c3nc12 | 0.1 | -28.1 | -4.1 | 12.9 | 0.0 | 67.1*
O=C(C[C@H]1CC[C@H](NC(=O)Cc2ccccn2)[C@@H](CO)O1)NCCc1ccncc1 | 1.0 | -19.6 | 7.8 | 4.5 | 0.7 | .
Cc1ccc(NC(=O)CN2C(=O)S/C(=C\c3ccc(OCC(=O)O)c(Br)c3)C2=O)cc1 | 1.2 | -8.5 | -8.4 | 3.0 | 0.1 | 11.6
C(=C\c1ccccc1)/C=N/N1CCN(Cc2ccccc2)CC1 | 44.0* | -7.7 | -4.6 | . | 0.0 | -7.5
CCCC#Cc1cnc2c(c1)C(=O)N([C@@H](C)CO)C[C@@H](C)[C@H](CN(C)C(=O)Cc1cccnc1)O2 | -3.2 | 12.0 | 0.2 | -3.4 | -1.3 | -1.0
COc1ccc(NC(=O)N(C)C[C@@H]2Oc3ncc(C#C[C@@H](C)O)cc3C(=O)N([C@H](C)CO)C[C@@H]2C)cc1 | -2.4 | 7.7 | 15.2 | -0.4 | -0.1 | 0.3
C[C@H](CO)N1C[C@H](C)[C@H](CN(C)Cc2ccc(Oc3ccccc3)cc2)Oc2ccc(N(C)C)cc2CC1=O | 26.8* | -8.9 | 10.7 | 3.5 | 0.0 | -0.6
NNC(=O)c1ccc2[nH]c3c(c2c1)CCCC3 | -2.1 | -0.8 | -3.0 | . | 0.0 | -0.4
CCNC(=S)N1CCCCC1CO (stereo not given) | -5.4 | -9.5 | -2.1 | . | -0.1 | 46.6*
Cc1noc(C)c1COc1ccccc1C(=O)N(C)CC(=O)Nc1ccc(F)c(F)c1F | 0.2 | -0.7 | -3.3 | 6.0 | 0.0 | 53.3*
COc1ccc2c(c1)c(C(=O)OCCN(C)C)c(C)n2C | . | . | . | 59.2* | . | .
CCOC(=O)CC1C(=O)NCCN1S(=O)(=O)c1cccc(C(F)(F)F)c1 (stereo not given) | 1.4 | -3.9 | -1.9 | -0.7 | -0.1 | 41.9*
Cc1ccc(NC(=O)COc2cccc(/C=C3\SC(=S)N(CCC(=O)O)C3=O)c2)cc1Cl | -6.1 | -24.5 | 3.5 | . | 0.0 | 41.7*
CCNC(=O)[C@@H]1[C@@H](CO)[C@@H]2Cn3c(ccc(-c4ccccc4)c3=O)[C@@H]2N1CC | -2.4 | -7.7 | 77.9* | -9.7 | 0.2 | -0.4
O=C1C=C(Nc2ccc(F)cc2)c2ccccc2C1=O | 3.2 | -9.2 | 1.2 | -7.2 | 0.3 | 40.4*
O=C(Nc1cccc(C(=O)N2CCOCC2)c1)c1ccc([N+](=O)[O-])cc1 | 0.7 | 0.0 | -0.2 | 6.0 | -0.1 | 41.7*
CO[C@H]1CN(C)C(=O)c2ccc(NC(=O)c3ccccc3F)cc2OC[C@@H](C)N(CC2CC2)C[C@H]1C | -0.3 | -10.3 | 3.1 | 4.0 | 0.3 | 3.5
C[C@@H]1CN([C@@H](C)CO)C(=O)c2cccc(NC(=O)c3ccncc3)c2O[C@@H]1CN(C)Cc1ccc(Oc2ccccc2)cc1 | 23.6 | 2.0 | 12.4 | 3.8 | -0.1 | -0.8
COc1cccc(-c2ccc([C@H]3[C@H](CO)N4C(=O)CN(C(=O)NC(C)C)C[C@@H]34)cc2)c1 | -0.7 | -8.2 | 7.2 | . | 0.2 | -0.7
CN(C)CC(=O)N1CCCCN2[C@H](C1)[C@H](c1ccc(/C=C/c3ccccc3)cc1)[C@@H]2CO | -5.4 | 47.8 | 24.4 | 12.1 | 0.1 | 2.8
COc1ccc(C#Cc2ccc([C@H]3[C@@H](CO)N4CCCCN(Cc5ccccc5F)C[C@H]34)cc2)cc1 | 29.1* | -23.4 | -14.8 | 12.4 | 0.1 | -1.2
c1ccc(N2CCN(Cc3nc4ccccc4[nH]3)CC2)nc1 | -0.2 | -6.3 | 1.4 | -5.1 | 0.3 | 6.5
SMILES | AF4-AF9 inh | RAD52 anneal inh | S100A4 inh HTS | RAD54 inh | XiGFP reactiv | CASP6 VEID inh
CN(C)CC#Cc1ccc([C@H]2[C@H](CO)N3CCCCN(CC4CCOCC4)C[C@@H]23)cc1 | 12.0 | 54.4* | 3.9 | -23.9 | 0.2 | -0.2
CC(C)NC(=O)N[C@@H]1C[C@@H]2O[C@@H](CO)CC[C@@H]2O[C@@H]1CCc1ccc(-c2ccc(F)cc2)cc1 | -3.8 | -10.1 | 9.9 | . | . | -0.6
O=C(NC1CCCC1)N1CCCCN2[C@@H](CO)[C@@H](c3ccc(/C=C/c4ccccc4)cc3)[C@@H]2C1 | 27.9* | 10.1 | -10.3 | 1.6 | 0.1 | 2.1
C[C@H](CO)N1C[C@H](C)[C@H](CN(C)Cc2ccccn2)Oc2ncc(-c3ccc(F)cc3)cc2C1=O | -2.6 | -14.0 | 12.7 | -1.2 | -0.9 | 1.4
CC(C)NC(=O)N(C)C[C@@H]1Oc2c(NC(=O)C3CCOCC3)cccc2C(=O)N([C@H](C)CO)C[C@@H]1C | -0.5 | 6.5 | 11.3 | -10.3 | 0.2 | -0.5
CN(C)CCNCCCNc1c2ccccc2nc2cccc([N+](=O)[O-])c12 | 17.3 | 81.5* | 11.2 | . | 0.0 | -146.8
COc1ccc(NC(=O)c2cc(-c3cccs3)on2)c(OC)c1 | 34.1* | -5.0 | -5.6 | -0.3 | 0.4 | -0.4
O=C(COC(=O)c1cccc(OC(F)F)c1)Nc1cccc(S(=O)(=O)N2CCCC2)c1 | -0.4 | -8.7 | -4.2 | 14.6 | -0.1 | 60.3*
COc1cc(/C=C2\C(=N)N3N=C(S(C)(=O)=O)SC3=NC2=O)ccc1OC(=O)c1ccco1 | -0.6 | -79.8 | 0.7 | -15.1 | 0.2 | 41.1*
COc1ccc(CN(C)C[C@H]2OCCCC[C@H](C)Oc3ccc(NS(=O)(=O)c4ccc(F)cc4)cc3C(=O)N([C@H](C)CO)C[C@H]2C)cc1 | 9.6 | 54.9* | -6.5 | -0.2 | 0.0 | 5.6
C=CCNc1nc2cc(-c3ccccc3C)sc2c(=O)n1C | -3.5 | -73.7 | -7.9 | 4.2 | 0.0 | -7.2
O=C(O)c1c[nH]c2c([N+](=O)[O-])cccc2c1=O | -0.9 | -9.0 | -12.7 | 11.2 | 0.1 | 35.8*
COc1ccc(N2CCN(CC(=O)c3ccccc3)CC2)cc1 | 31.3* | -13.8 | -6.5 | -5.2 | 0.0 | -0.6
COc1ccc(CN(C)C[C@@H]2OCCCC[C@@H](C)Oc3ccc(NS(=O)(=O)c4ccc(Cl)cc4)cc3C(=O)N([C@@H](C)CO)C[C@H]2C)cc1 | -5.4 | 49.5 | 17.9 | -3.1 | 0.0 | 0.5
COc1ccc(NC(=O)N2CCCCN3[C@H](CO)[C@H](c4ccc(C#Cc5ccccn5)cc4)[C@H]3C2)cc1 | 16.7 | 66.4* | 18.7 | 41.6 | 0.0 | -3.0
COc1cc(O)c(C(CC(=O)N2CCN(c3ccccc3)CC2)c2ccc(N(C)C)cc2)c(OC)c1 (stereo not given) | 27.5* | 13.6 | -8.8 | 1.1 | 0.0 | 0.9
